Variants at the floor of the assay were thinned out.
B1: tRNA (parent)
chain: GUUCCGUUGGCGUAAUGGUAACGCGUCUCCCUCCUAAGGAGAAGACUGCGGGUUCGAGUCCCGUACGGAACG

Variants of: B1
Assay: yeast fitness relative to wild type (ratio to wild type); higher = fitter; tRNA-Arg(CCU), competitive growth, 37 C, YPD
Outline: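 Gene amplicons from the start population and from each of six end populations were read by 100-nucleotide paired-end sequencing. Those end populations came from pooled Saccharomyces cerevisiae strains carrying tRNA-Arg(CCU) gene variants at the native locus, competed in YPD at 37°C for 24 hours. Fitness relative to wild type was worked out from changes in genotype frequencies. Genotypes needed ≥ 100 starting reads, and estimates < 0.5 were set to 0.5.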

Going from GUUCCGUUGGCGUAAUGGUAACGCGACUCCUUCCUAAGGAGAAGACUGCGGGUUCGAGUCCCGUACGAAACG [U26A C31U G68A] to GUUCCGUUGGCGUAAUGGUAACGCGACUCCCUCCUAAGGAGAUGACUGCGGGUUCGAGUCCCGUACGGAUCG [U26A A43U A70U], the yeast fitness rises from 0.716 to 0.838.

GUUCCGUUGGCGUAAUGGUAACGCGACUCACUCCUUAGGAGAAGACUGCGGAUUCGAAUCCCGUACGGAACG [U26A C30A A36U G52A G58A] and GUUCCGUUGGCGUAAUGGUAACGCGACUCCCUCCUAAGGAGACGUCUGCGGGUUCGAGUCCCGUCCGGAACG [U26A A43C A45U A65C] cannot be ordered by yeast fitness: at most 0.5 for the first, at most 0.5 for the second.

Compared with GUUCCGUUGGCGUAAUGGUAACGCGACUCCCUCCUACGGAGAAGACUGCGGGUUCGAGUCACGUACGGAACG [U26A A37C C61A], GUUCCGUUGGCGUAAUGGUAACGCGAUUCCCUCCUAAGGAAAAGACUGCGGGUUCGAGUCCCGUGCGGAACG [U26A C27U G41A A65G] is higher in yeast fitness: at most 0.5 for the first, 0.534 for the second.

Going from GUUCCGUUGGCGUAAUGGUAACGCGACUCCCUCCUAAGGAGUAGACUGCGGGUUCGAGUCCCGUACGGAACG [U26A A42U] to GUUCCGUUGGCGUAAUGGUAACGCGACUCUCUCCUAAGGAGAAGACUGCGGGUACGAGUCCCGUACGGAACG [U26A C30U U54A], the yeast fitness falls from 0.981 to at most 0.5.

First: GUUCCGUUGGCGUAAUGGUAACGCGACUCCCUCCUAAGGAGACGUCUGCGGGUUUGAGUCCCGUCCGGAACG [U26A A43C A45U C55U A65C]
Second: GUUCCGUUGGCGUAAUGGUAACGCGACUCCCUCGUAAGGAGAAGACUGCGGGUUCGUGUCCUGUACGGAACG [U26A C34G A57U C62U]
The yeast fitness of the first is lower: at most 0.5 for the first, 0.582 for the second.

First: GUUCCGUUGGCGUAAUGGUAACGCGACUCACUCCUAAGGAGAAGACUGCGGGUUCGAGUCCUGUACGGAACG [U26A C30A C62U]
Second: GUUCCGUUGGCGUAAUGGUAACGCGACUCCCUCCUAAGGAGAUGACUGCGGGUUCGAGUCCCGUACGAAACG [U26A A43U G68A]
The yeast fitness of the first is higher: 0.585 for the first, at most 0.5 for the second.

Compared with GUUCCGUUGGCGUAAUGGUAACGCGACUCCCUCUUAAGGAGAAGACGGCGGGUUCGAGUCCCGAACGGAACG [U26A C34U U47G U64A], GUUCCGUUGGCGUAAUGGUAACGCGACUCCCUCCUAAGGAGAAGACUGCGGGUUCGGGUCCCGUACGGAACG [U26A A57G] is higher in yeast fitness: at most 0.5 for the first, 0.973 for the second.

Compared with GUUCCGUUGGCGUAAUGGUAACGCGACUCCCUCCUAAGGAGAAGACUGCGGGUUCGUGUCCCGUACGGAACG [U26A A57U], GUUCCGUUGGCGUAAUGGUAACGCGACUCCAUCCUAAGGAGAAGACUGCGGGUUCGAGUCCCGUACGGAACG [U26A C31A] is higher in yeast fitness: 0.802 for the first, 0.803 for the second.

Compared with GUUCCGUUGGCGUAAUGGUAACGCGACUCCUUCCUAAGGAGAAGACUGCGGGUUCGAGUCCCGUACGGAACG [U26A C31U], GUUCCGUUGGCGUAAUGGUAACGCGAUUCCCUCCUAAGGAGAAGAGUGCGGGUUCGAGUCCCGUACGGAACG [U26A C27U C46G] is higher in yeast fitness: 0.999 for the first, 1 for the second.

Going from GUUCCGUUGGCGUAAUGGUAACGCGACUCCCUCCUAAGGAGAAGGCUGCGGGUCCGAGUCCCGUACGGAACG [U26A A45G U54C] to GUUCCGUUGGCGUAAUGGUAACGCGACUCCGUCCUUAGGAGAAGACUGCGGGUCGGAGUCCCGUACGGAACG [U26A C31G A36U U54C C55G], the yeast fitness falls from 0.52 to at most 0.5.

Compared with GUUCCGUUGGCGUAAUGGUAACGCGACUCCGUCCUAAGGAGAAGACUGCGGGUUCGAGUCCUGUACGGAACG [U26A C31G C62U], GUUCCGUUGGCGUAAUGGUAACGCGACUCGCUUCUAAGGAGAAGACUGCGGGUUCGAGUCCCGUACGGAACG [U26A C30G C33U] is lower in yeast fitness: 0.647 for the first, 0.604 for the second.

GUUCCGUUGGCGUAAUGGUAACGCGACUCCCUCCUAAGGAGAAGACUGGGGGUUCGAGUCACGUACGGAACG [U26A C49G C61A] and GUUCCGUUGGCGUAAUGGUAACGCGAUUCCCUGCUUAGGAGAAGACUGCAGGUUCGAGUCCCGUACGGAACG [U26A C27U C33G A36U G50A] cannot be ordered by yeast fitness: at most 0.5 for the first, at most 0.5 for the second.

First: GUUCCGUUGGCGUAAUGGUAACGCGACUCCCUCCUAAGGAGAAGACUGCGGGUUCGAGUCCCGUACGGCACG [U26A A69C]
Second: GUUCCGUUGGCGUAAUGGUAACGCGACUCCCUCCUAAGGAGAAGACUGCGGGUUCGAGUCCCGUACGGUACG [U26A A69U]
The yeast fitness of the first is higher: 1.06 for the first, 1.03 for the second.

GUUCCGUUGGCGUAAUGGUAACGCGACUCACUCAUAAGGAGAAGACUCCGGGUUCGAGUCCCGUACGUAACG [U26A C30A C34A G48C G68U] and GUUCCGUUGGCGUAAUGGUAACGCGACUCCAUCCUAUGGAGAUGACUGCGGGUUCGAGUCCCGUACGGAACG [U26A C31A A37U A43U] cannot be ordered by yeast fitness: at most 0.5 for the first, at most 0.5 for the second.

First: GUUCCGUUGGCGUAAUGGUAACGCGACUCCCUCCUAAGGAGAAGGCUGCGGGUUCGAGUCCCGUACGGAACG [U26A A45G]
Second: GUUCCGUUGGCGUAAUGGUAACGCGACUCCCUCCUAAGGAGAAGCCUGCGGGUUCGAGUCCCGUACGGAACG [U26A A45C]
The yeast fitness of the first is higher: 0.882 for the first, 0.698 for the second.

First: GUUCCGUUGGCGUAAUGGUAACGCGACUCCGUCCUUAGGAGAAGACUGCGGGUUCGAGUCCCGUUCGGAACG [U26A C31G A36U A65U]
Second: GUUCCGUUGGCGUAAUGGUAACGCGACUCUCUCCUAAGGAGAAGACUGCGGGUUCGAGUCCCGUACGGAACG [U26A C30U]
The yeast fitness of the first is lower: 0.681 for the first, 0.787 for the second.

First: GUUCCGUUGGCGUAAUGGUAACGCGACUCCCUCCUAGGGAGAAGACUAGGGGUUCGAGUCCCGUACGGAACG [U26A A37G G48A C49G]
Second: GUUCCGUUGGCGUAAUGGUAACGCGACUCCCUCCUAAGGAGAAGAUUGCGGGUUCGAGUCCCGUACGGAACG [U26A C46U]
The yeast fitness of the first is lower: at most 0.5 for the first, 0.874 for the second.

Going from GUUCCGUUGGCGUAAUGGUAACGCGACUCCCUCCUAAGGCAAAGACUGCGGGUUCGAAUCCCGUACGGAACG [U26A A40C G41A G58A] to GUUCCGUUGGCGUAAUGGUAACGCGACUCCCUCCUAAGGAGAAGACUGCGGGUUCGAGUCCCGUACGGACCG [U26A A70C], the yeast fitness rises from 0.655 to 0.928.

GUUCCGUUGGCGUAAUGGUAACGCGACUCGCUCCUAACGAGUAGACUGCGGGUUCGACUCCCGUACGGAACG [U26A C30G G38C A42U G58C] gave a yeast fitness of 0.759.
